ChEMBL document CHEMBL4689842, “EUbOPEN Chemogenomics Library wave 1” (2021)
Values joined by “and” are separate entries in the source; they are usually repeats but may differ in a detail not shown here. Equal entries are not always repeated.

System: U2OS
Experiment: Multiplex assay against U2OS
Assay type: toxicity, cell-based
Conditions: human
Procedure, shortened: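 Values for tubulin, mitochondrial-mass and membrane-permeability phenotypes are per cents of cells with healthy nuclei. These cells were identified by CellPathfinder machine-learning gating of live cells that had been stained at seeding with Hoechst33342, BioTracker Green Microtubule Cytoskeleton Dye, MitoTracker Red and Annexin V Alexa Fluor 680 and imaged on a CQ1 microscope at 37°C and 5% CO2 after compound addition. The gating first set Hoechst high-intensity objects apart from normal cells, then split normal cells into healthy, pyknosed or fragmented nuclei, and pyknosed cells into mitotic or apoptotic.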

[1] = 12 h, 1 µM, compound concentration 1 uM, replicate 1
[2] = 12 h, 1 µM, compound concentration 1 uM, replicate 2
[3] = 24 h, 1 µM, compound concentration 1 uM, replicate 1
[4] = 24 h, 1 µM, compound concentration 1 uM, replicate 2
[5] = 12 h, 10 µM, compound concentration 10 uM, replicate 1
[6] = 12 h, 10 µM, compound concentration 10 uM, replicate 2
[7] = 24 h, 10 µM, compound concentration 10 uM, replicate 1
[8] = 24 h, 10 µM, compound concentration 10 uM, replicate 2

In the case of `CC(C)C(=O)Nc1n[nH]c2cc(-c3cccc(NS(=O)(=O)C4CC4)c3)ccc12`, the “Population Apoptotic (%)” value [1] is reported as 33% and 20%, the “Population Fragmented Nuclei (%)” value [1] is reported as 8% and 3% and the “Population Healthy Nuclei (%)” value [1] is reported as 88% and 86%. For the same molecule, the “Population Membrane Permeable-Phenotype (%)” value [1] was 18% and 12%, the “Population Mitochondria Different-Phenotype (%)” value [1] was 22% and 20% and the “Population Mitotic Cells (%)” value [1] was 66% and 80%. For the same molecule, the “Population Normal (%)” value [1] was 98% and 95%, the “Population Pyknosed Nuclei (%)” value [1] was 3% and 9% and the “Population Tubulin-Different-Phenotype (%)” value [1] was 21% and 32%. For the same molecule, the “Total Cell Count” value [1] was 108 and 215, the “Population Apoptotic (%)” value [2] was 25% and 16% and the “Population Fragmented Nuclei (%)” value [2] was 11%. The “Population Healthy Nuclei (%)” value [2] was 82% and 92%, the “Population Hoechst High Intensity Objects (%)” value [2] was 12% and 6% and the “Population Membrane Permeable-Phenotype (%)” value [2] was 21% and 10%. The “Population Mitochondria Different-Phenotype (%)” value [2] was 42% and 28%, the “Population Mitotic Cells (%)” value [2] was 75% and 83% and the “Population Normal (%)” value [2] was 87% and 94%. The “Population Pyknosed Nuclei (%)” value [2] was 5% and 4%, the “Population Tubulin-Different-Phenotype (%)” value [2] was 26% and 18% and the “Total Cell Count” value [2] was 122 and 78. For the same molecule, the “Population Apoptotic (%)” value [3] was 27% and 25%, the “Population Fragmented Nuclei (%)” value [3] was 5% and 2% and the “Population Healthy Nuclei (%)” value [3] was 90% and 89%. The “Population Hoechst High Intensity Objects (%)” value [3] was 2% and 3%, the “Population Membrane Permeable-Phenotype (%)” value [3] was 12% and 10% and the “Population Mitochondria Different-Phenotype (%)” value [3] was 17% and 24%. The “Population Mitotic Cells (%)” value [3] was 72% and 75%, the “Population Normal (%)” value [3] was 97% and 96% and the “Population Pyknosed Nuclei (%)” value [3] was 4% and 8%. For the same molecule, the “Population Tubulin-Different-Phenotype (%)” value [3] was 23% and 38%, the “Total Cell Count” value [3] was 152 and 246 and the “Population Apoptotic (%)” value [4] was 18% and 21%. For the same molecule, the “Population Fragmented Nuclei (%)” value [4] was 4% and 3%, the “Population Healthy Nuclei (%)” value [4] was 82% and 88% and the “Population Hoechst High Intensity Objects (%)” value [4] was 8% and 4%. The “Population Mitochondria Different-Phenotype (%)” value [4] was 41% and 31%, the “Population Mitotic Cells (%)” value [4] was 81% and 78% and the “Population Normal (%)” value [4] was 91% and 95%. The “Population Pyknosed Nuclei (%)” value [4] was 12% and 7%, the “Population Tubulin-Different-Phenotype (%)” value [4] was 35% and the “Total Cell Count” value [4] was 144 and 96.
For `C=CC(=O)Nc1cc2c(Nc3ccc(F)c(Cl)c3)ncnc2cc1OCCCN1CCOCC1.Cl.Cl` [CANERTINIB DIHYDROCHLORIDE], the “Population Apoptotic (%)” value [1] was 91%, the “Population Fragmented Nuclei (%)” value [1] was 16% and the “Population Healthy Nuclei (%)” value [1] was 0%. The “Population Hoechst High Intensity Objects (%)” value [1] was 5%, the “Population Membrane Permeable-Phenotype (%)” value [1] was 0% and the “Population Mitochondria Different-Phenotype (%)” value [1] was 100%. The “Population Mitotic Cells (%)” value [1] was 8%, the “Population Normal (%)” value [1] was 94% and the “Population Pyknosed Nuclei (%)” value [1] was 83%. The “Population Tubulin-Different-Phenotype (%)” value [1] was 100%, the “Total Cell Count” value [1] was 137 and the “Population Apoptotic (%)” value [2] was 95%. The “Population Fragmented Nuclei (%)” value [2] was 10%, the “Population Healthy Nuclei (%)” value [2] was 4% and the “Population Hoechst High Intensity Objects (%)” value [2] was 20%. The “Population Membrane Permeable-Phenotype (%)” value [2] was 100%, the “Population Mitotic Cells (%)” value [2] was 5% and the “Population Normal (%)” value [2] was 79%. The “Population Pyknosed Nuclei (%)” value [2] was 85%, the “Total Cell Count” value [2] was 88 and the “Population Apoptotic (%)” value [5] was 22%. For the same molecule, the “Population Fragmented Nuclei (%)” value [5] was 5%, the “Population Healthy Nuclei (%)” value [5] was 87% and the “Population Hoechst High Intensity Objects (%)” value [5] was 2%. The “Population Membrane Permeable-Phenotype (%)” value [5] was 38%, the “Population Mitochondria Different-Phenotype (%)” value [5] was 11% and the “Population Mitotic Cells (%)” value [5] was 77%. The “Population Normal (%)” value [5] was 97%, the “Population Pyknosed Nuclei (%)” value [5] was 6% and the “Population Tubulin-Different-Phenotype (%)” value [5] was 17%. For the same molecule, the “Total Cell Count” value [5] was 142, the “Population Apoptotic (%)” value [6] was 33% and the “Population Fragmented Nuclei (%)” value [6] was 12%. The “Population Healthy Nuclei (%)” value [6] was 81%, the “Population Hoechst High Intensity Objects (%)” value [6] was 10% and the “Population Membrane Permeable-Phenotype (%)” value [6] was 24%. For the same molecule, the “Population Mitochondria Different-Phenotype (%)” value [6] was 22%, the “Population Mitotic Cells (%)” value [6] was 66% and the “Population Normal (%)” value [6] was 89%. For the same molecule, the “Population Pyknosed Nuclei (%)” value [6] was 5%, the “Population Tubulin-Different-Phenotype (%)” value [6] was 14% and the “Total Cell Count” value [6] was 122. For the same molecule, the “Population Apoptotic (%)” value [3] was 99%, the “Population Fragmented Nuclei (%)” value [3] was 8% and the “Population Healthy Nuclei (%)” value [3] was 4%. The “Population Hoechst High Intensity Objects (%)” value [3] was 13%, the “Population Membrane Permeable-Phenotype (%)” value [3] was 100% and the “Population Mitochondria Different-Phenotype (%)” value [3] was 100%. The “Population Mitotic Cells (%)” value [3] was 0%, the “Population Normal (%)” value [3] was 86% and the “Population Pyknosed Nuclei (%)” value [3] was 87%. The “Population Tubulin-Different-Phenotype (%)” value [3] was 100%, the “Total Cell Count” value [3] was 137 and the “Population Apoptotic (%)” value [4] was 100%. The “Population Fragmented Nuclei (%)” value [4] was 14%, the “Population Healthy Nuclei (%)” value [4] was 5% and the “Population Hoechst High Intensity Objects (%)” value [4] was 21%. The “Population Normal (%)” value [4] was 78%, the “Population Pyknosed Nuclei (%)” value [4] was 79% and the “Total Cell Count” value [4] was 85. For the same molecule, the “Population Apoptotic (%)” value [7] was 70%, the “Population Fragmented Nuclei (%)” value [7] was 5% and the “Population Hoechst High Intensity Objects (%)” value [7] was 3%. For the same molecule, the “Population Mitochondria Different-Phenotype (%)” value [7] was 11%, the “Population Mitotic Cells (%)” value [7] was 29% and the “Population Normal (%)” value [7] was 96%. The “Population Pyknosed Nuclei (%)” value [7] was 9%, the “Population Tubulin-Different-Phenotype (%)” value [7] was 9% and the “Total Cell Count” value [7] was 186. For the same molecule, the “Population Apoptotic (%)” value [8] was 42%, the “Population Fragmented Nuclei (%)” value [8] was 9% and the “Population Healthy Nuclei (%)” value [8] was 84%. For the same molecule, the “Population Hoechst High Intensity Objects (%)” value [8] was 8%, the “Population Membrane Permeable-Phenotype (%)” value [8] was 20% and the “Population Mitochondria Different-Phenotype (%)” value [8] was 23%. The “Population Mitotic Cells (%)” value [8] was 57%, the “Population Normal (%)” value [8] was 91% and the “Population Pyknosed Nuclei (%)” value [8] was 5%. For the same molecule, the “Population Tubulin-Different-Phenotype (%)” value [8] was 19% and the “Total Cell Count” value [8] was 135.
